The list is a sample of the results.
Apaf1 activ – activates human Apaf-1 apoptosome | activity change, negative = activation, % at 20 µM | Apaf-1 apoptosome caspase-3 activation, DEVD-Rh110 fluorescence; active compounds read low | AID 489031 | 330,000 tested, 0.31% active | O14727;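 active = activity change at or below -40% at 20 µM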
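Schedule: 30 min preincubation, 50 min reaction, room temperature / System: biochemical Apaf-1 apoptosome reconstitution / Medium: 20 mM HEPES pH 7.5 with CHAPS, BSA / Evaluation: Caspase-3 cleavage activity downstream of Apaf-1 activation / Detection: Caspase-3-released Rh110 fluorescence, 540 nm emission, 480 nm excitation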
Rh110 act interf – counter-screen for Apaf-1 activators: fluorescence interference; fluorescence interference (activity change), % at 20 µM, hits read low; 980 tested, under 10 active; Rh110 fluorescence interference, quenched caspase reaction, Ex480/Em540; shares compounds with Apaf1 activ; AID 504616;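 active = mean activity change at or below -40% when tested at 20 µM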
Apaf-1 act conf2 – confirmation of human Apaf-1 activators; reconstituted apoptosome caspase-3 activity, DEVD-Rh110 fluorescence; active compounds read low; 980 tested, 5% active; activity change, negative = activation, % at 20 µM; shares compounds with Apaf1 activ;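 active = mean activity change at or below -40%, meaning activation of 40% or more, at 20 µM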
Apaf1 act interf – Apaf-1 activator counter-screen fluorescence artifact; shares compounds with Apaf1 activ; fluorescence interference counterscreen, Apaf-1 activator assay; EC50, µM; 55 tested, under 10 active; AID 588592; call rule not given here
Numbers stand for hits; - = inactive; . = no result given.

SMILES	Apaf1 activ	Rh110 act interf	Apaf-1 act conf2	others
c1ccc2c(c1)CCN(C1=Nc3cccc4cccc1c34)C2	-	.	.
CCc1ccc(NC(=O)[C@H](Cc2c[nH]c3ccccc23)NC(=O)[C@@H]2Cc3ccccc3CN2)cc1	-	.	.
CCOC(=O)C1=C(c2ccccc2)NC(N)=NC1c1ccc(OCc2ccc(C(=O)OC)cc2)cc1 (configuration not stated)	-	.	.
COc1ccccc1-c1sc2ccccc2c1-c1ccc(OCCN2CCCCC2)cc1	-	.	.
C=C(C)C(=O)Nc1cccc(C2=NOC3(C2)C[C@@H](C(N)=O)N(C(=O)/C(C)=C/C)C3)c1 (some centres not stated)	-288.2	-	-119.6	Apaf1 act interf=-
CCN(CCCNC(=O)CCn1c(=O)[nH]c2ccccc2c1=O)c1ccccc1	-504.9	-	-
OC(COc1c(Cl)cc(Cl)cc1Cl)CN1CCCCC1 (configuration not stated)	-88.1	-	-
CCOC(=O)N1CCN(S(=O)(=O)c2ccc(C(=O)N(CCCN(C)C)c3nc4ccc(CC)cc4s3)cc2)CC1	-	.	.
C[C@@H]1CN([C@@H](C)CO)C(=O)c2cc(NC(=O)Nc3ccc(F)cc3)ccc2O[C@@H]1CN(C)Cc1ccc(Oc2ccccc2)cc1	-	.	.
CCOc1cccc(N(C(=O)C2COc3ccccc3O2)C(C(=O)NC2CCCCC2)c2ccc(O)cc2)c1 (configuration not stated)	-	.	.
CC1CCCCC1NS(=O)(=O)c1ccc(S(=O)(=O)N2CCN(CCC#N)CC2)cc1 (configuration not stated)	-65	-	-
CCc1ccc(OCC(O)CN2CCC(CN3C(=O)c4cccc5cccc(c45)C3=O)CC2)cc1 (configuration not stated)	-	.	.
Cc1ccc(C(=O)N/N=C/c2ccc(-c3ccc(Br)cc3[N+](=O)[O-])o2)o1	-	.	.
CCCCCC(=O)Nc1ccc(N2CCN(S(C)(=O)=O)CC2)cc1	-523	-	-
O=C(Nc1ccc(-c2cccc(F)c2)cc1)C1CCCN(Cc2ccccn2)C1 (configuration not stated)	-	.	.
COc1cccc(-c2sc3ccccc3c2-c2ccc(OCCN3CCCC3)cc2)c1	-	.	.
C[C@]12CC[C@@H]3c4ccc(OS(=O)(=O)O)cc4CC[C@H]3[C@@H]1CCC2=O	-	.	.
CCCCc1nc(C(N)=O)c2[nH]c(=O)n(-c3ccc(OCC)cc3)c2n1	-157	-	-
CC(C)(C)NC(=O)C[C@H]1C[C@H](C(=O)N2CCOCC2)[C@@]2(CCC3CCCC3)c3[nH]c4ccc(Cl)cc4c3CCN2C1=O	-	.	.
NC(=O)N(CCC(=O)O)c1ccccc1	-47	-	-
COC(=O)c1cccc(-c2ccc(C(c3c(C)[nH][nH]c3=O)c3c(C)[nH][nH]c3=O)o2)c1	-	.	.
CCCn1nnc(NC(=O)c2ccc(-c3cccc(Cl)c3)o2)n1	-44	-	-
CN(C)c1ccc2nc3ccc(=[N+](C)C)cc-3sc2c1	-	.	.
CN(C)c1cc(N/N=C/c2ccccc2C(F)(F)F)nc(N(C)C)n1	-	.	.
O=C1NC(=O)[C@@H]2C3c4ccccc4C=CN3[C@H](C(=O)c3cccs3)[C@H]12 (some centres not stated)	-	.	.
SMILES	Apaf1 activ	Rh110 act interf	Apaf-1 act conf2	others
COc1ccc(OCc2cc(C(=O)NC3CCOC(C)(C)C3)no2)c2ccccc12 (configuration not stated)	-	.	.
COc1cc2sc(-c3ccccc3OC)c(-c3ccc(OCCN4CCCCC4)cc3)c2cc1OC	-	.	.
CN1CCN(c2ccc(NC(=O)c3ccc(-c4ccc(Br)cc4)o3)cc2)CC1	-	.	.
CCC1Oc2ccccc2N(CC(=O)NC2CCCCC2C)C1=O (configuration not stated)	-224	-	-
O=C1C=C(N2CCCCC2)c2ccccc2C1=O	-	.	.
COc1ccc2sc(-c3ccccc3OC)c(-c3ccc(OCCN(C)C)cc3)c2c1	-	.	.
CCN(C(=S)NC(=O)c1ccco1)c1cccc2ccccc12	-	.	.
C#CCOCCOCCOCCNc1nc(N2CCN(C(=O)CCCCCCCCCCNC(=O)Cn3cc(C[C@@H](C)O)nn3)CC2)nc(N2CCN(C(=O)CCCCCCCCCCNC(=O)[C@@H]([C@H](C)CC)n3cc(CCCCCN)nn3)CC2)n1	-	.	.
COC(=O)C1=C(C)N(Cc2ccccc2)C(=NCCc2c[nH]c3ccccc23)N[C@H]1c1cccc(C(F)(F)F)c1	-	.	.
CC(=O)c1c(-c2ccccc2)c2cc(Cl)ccc2[nH]c1=O	-49	-	-
COc1cc2sc3ccc(-c4ccc(N(C)C)nc4)cc3c(=O)c2cc1OC	-	.	.
COc1cc([N+](=O)[O-])cc(/C=N/NC(=O)C(C)Nc2cccc3ccccc23)c1O (configuration not stated)	-	.	.
COc1ccc(C2C(C(=O)c3ccco3)=C(O)C(=O)N2CCCn2ccnc2)c(OC)c1 (configuration not stated)	-	.	.
COc1ccc(C(CNC(=O)COc2c(C)cc(C)cc2C)N2CCOCC2)cc1 (configuration not stated)	-	.	.
CCOC(=O)c1cnc(SCC(=O)N2CCN(C(=O)c3ccco3)CC2)nc1N	-93.1	-	-
CC(=O)c1cc(O)c2ccccc2c1O	-	.	.
COCCCn1c(=O)c2sccc2n(Cc2ccccc2C)c1=O	-	.	.
CC(=C/c1ccco1)/C=N/NC(=O)CSc1nnc(SCc2ccc(C)cc2)s1	-90	-	-
CCCCCCSc1cc(-c2nc3ccc(C)cn3c2NCCCC)ccc1OC	-	.	.
COc1ccccc1/C=N/Nc1cc(N(C)C)nc(N(C)C)n1	-	.	.
COc1ccccc1OCCNC(=O)c1cccc(S(=O)(=O)N2CCN(Cc3ccccc3)CC2)c1	-	.	.
C=C(C)C(=O)Nc1cccc(C2=NOC3(C2)C[C@@H](C(N)=O)N(C(=O)CCCCC)C3)c1 (some centres not stated)	-333.2	-	-120.8	Apaf1 act interf=-
CC(C)(C)NC(=O)CC1C(=O)NCCN1Cc1c(F)cccc1Cl (configuration not stated)	-41	-	-
CCOc1cc(NCc2ccccc2)c2ncn(C(C)C)c2c1	-	.	.
CN1CCc2cccc3c2[C@H]1Cc1ccc(O)c(O)c1-3	-	.	.
SMILES	Apaf1 activ	Rh110 act interf	Apaf-1 act conf2	others
CCOC(=O)c1c(-c2ccc(-c3ccccc3)cc2)csc1NC(=O)CNCCN(C)C	-	.	.
COc1cc(NC(C)CCCN)c2ncccc2c1 (configuration not stated)	-	.	.
O=C(CSc1nnc(-c2ccc(F)cc2)n1CC1CCCO1)NCc1ccco1 (configuration not stated)	-	.	.
O=S(=O)(c1ccc(NC(=S)Nc2ccc(OC(F)F)cc2)cc1)N1CCOCC1	-65.6	-	-
CN(Cc1ccccn1)C(=O)c1ccc2nc(Cc3cccc(Cl)c3)oc2c1	-116	.	.
COc1ccc(C(=O)Nc2nc3c(s2)Cc2cc(OC)ccc2-3)cc1	-	.	.
Cc1ccc(C)c(NC(=S)Nc2cccc3cnccc23)c1	-	.	.
Cc1ccc(S(=O)(=O)c2nc(S(C)(=O)=O)sc2N(C)C)cc1	-89.7	-	-
Clc1ccc2nsnc2c1NC1=NCCN1	-	.	.
CCOC(=O)c1c(NC(=O)c2ccc(C)cc2)sc2c1CC(C)(C)NC2(C)C	-	.	.
CC1=NN(c2ccc(C)cc2C)C(=O)C1C(c1cccc(O)c1)C1C(=O)N(c2ccc(C)cc2C)N=C1C (configuration not stated)	-	.	.
COC1=C(Nc2ccccc2OC)C(=O)c2ccccc2C1=O	-	.	.
COCCNc1nc2nonc2nc1N(C)Cc1cccc2cnccc12	-345.5	-	-
CC1(C)Cc2cccc(OCC(=O)N3CCN(c4cccc(C(F)(F)F)c4)CC3)c2O1	-	.	.
